From ChEMBL document CHEMBL1275269, “Cyclization of some carbothioamide derivatives containing antipyrine and triazole moieties and investigation of their antimicrobial activities” (2010)
Activity calls are given as the source filed them. The rule behind the calls is not given here.

Tests used:
Escherichia coli = experiment: Antibacterial activity against Escherichia coli ATCC 25922 after 18 hrs by agar-well diffusion method; format: functional; as to IZ: test concentration or dose not given here
How it was run: (§1)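 Microorganisms flood-inoculated onto the surface of Mueller-Hinton agar or Sabouraud dextrose agar, then dried. 5 mm diameter wells cut into the agar with a sterile cork-borer.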

Klebsiella aerogenes = experiment: Antibacterial activity against Enterobacter aerogenes ATCC 13048 after 18 hrs by agar-well diffusion method; format: functional; how it was run: as §1; as to IZ: test concentration or dose not given here
[1] = test system: Yersinia pseudotuberculosis; experiment: Antibacterial activity against Yersinia pseudotuberculosis ATCC 911 after 18 hrs by agar-well diffusion method; format: functional
How it was run: (§2)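 Organisms flood-inoculated onto the agar surface and dried. Five-millimetre wells were cut with a sterile cork-borer, and test substance was delivered into each well.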

Pseudomonas aeruginosa = experiment: Antibacterial activity against Pseudomonas aeruginosa ATCC 43288 after 18 hrs by agar-well diffusion method; format: functional; how it was run: as §1; as to IZ: test concentration or dose not given here
Staphylococcus aureus = experiment: Antibacterial activity against Staphylococcus aureus ATCC 25923 after 18 hrs by agar-well diffusion method; format: functional; how it was run: as §1; as to IZ: test concentration or dose not given here
Enterococcus faecalis = experiment: Antibacterial activity against Enterococcus faecalis ATCC 29212 after 18 hrs by agar-well diffusion method; format: functional; how it was run: as §1; as to IZ: test concentration or dose not given here
Bacillus cereus = experiment: Antibacterial activity against Bacillus cereus 702 after 18 hrs by agar-well diffusion method; format: functional; how it was run: as §1; as to IZ: test concentration or dose not given here
[2] = test system: Mycolicibacterium smegmatis; experiment: Antibacterial activity against Mycobacterium smegmatis ATCC 607 after 18 hrs by agar-well diffusion method; format: functional; how it was run: as §1; as to IZ: test concentration or dose not given here
Candida albicans = experiment: Antifungal activity against Candida albicans ATCC 60193 after 18 hrs by agar-well diffusion method; format: functional
How it was run: (§3)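 Yeast flood-inoculated onto Sabouraud dextrose agar and dried. Five-millimetre wells were cut with a sterile cork-borer, and test substance was delivered into each well.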

Candida tropicalis = experiment: Antifungal activity against Candida tropicalis ATCC 13803 after 18 hrs by agar-well diffusion method; format: functional; how it was run: as §3
Saccharomyces cerevisiae = experiment: Antifungal activity against Saccharomyces cerevisiae RSKK 251 after 18 hrs by agar-well diffusion method; format: functional; how it was run: as §2
Aspergillus niger = experiment: Antifungal activity against Aspergillus niger RSKK 4017 after 18 hrs by agar-well diffusion method; format: functional, organism-based; how it was run: as §1

Compound | inhibition zone (IZ) (Escherichia coli) [mm] | inhibition zone (IZ) (Klebsiella aerogenes) [mm] | inhibition zone (IZ) [1] [mm] | inhibition zone (IZ) (Pseudomonas aeruginosa) [mm] | Activity (Staphylococcus aureus) | Activity (Enterococcus faecalis) | Activity (Bacillus cereus) | inhibition zone (IZ) [2] [mm] | Activity (Candida albicans) | Activity (Candida tropicalis) | Activity (Saccharomyces cerevisiae) | Activity (Aspergillus niger) | inhibition zone (IZ) (Staphylococcus aureus) [mm] | inhibition zone (IZ) (Enterococcus faecalis) [mm] | inhibition zone (IZ) (Bacillus cereus) [mm] | Activity (Klebsiella aerogenes) | other results
Cc1c(-n2c(Cc3ccc(Cl)cc3)nn(Cc3nnc(NCc4ccccc4)s3)c2=O)c(=O)n(-c2ccccc2)n1C | 25 | 25 | 25 | 30 | Active | Active | Active | 25 | Active | Active | Active | Active | – | – | – | – | –
CC1(C)S[C@@H]2[C@H](NC(=O)[C@H](N)c3ccccc3)C(=O)N2[C@H]1C(=O)O [AMPICILLIN] | 10 | 10 | 18 | 18 | – | – | – | – | – | – | – | – | 35 | 10 | 15 | – | –
Cc1c(-n2c(Cc3ccc(Cl)cc3)nn(CC(=O)NNC(=S)Nc3ccccc3)c2=O)c(=O)n(-c2ccccc2)n1C | 10 | – | 8 | 8 | – | – | – | 10 | Active | Active | Active | Active | 8 | 8 | 10 | Active | –
CN[C@@H]1[C@H](O[C@H]2[C@H](O[C@H]3[C@H](O)[C@@H](O)[C@H](N=C(N)N)[C@@H](O)[C@@H]3N=C(N)N)O[C@@H](C)[C@]2(O)C=O)O[C@@H](CO)[C@H](O)[C@H]1O [STREPTOMYCIN] | – | – | – | – | – | – | – | 35 | – | – | – | – | – | – | – | – | –
Cc1c(-n2c(Cc3ccc(Cl)cc3)nn(Cc3nnc(S)n3-c3ccccc3)c2=O)c(=O)n(-c2ccccc2)n1C | 25 | 25 | 30 | 30 | – | – | – | 34 | Active | Active | Active | Active | 25 | 20 | 30 | – | –
CCOC(=O)Cn1nc(Cc2ccc(Cl)cc2)n(-c2c(C)n(C)n(-c3ccccc3)c2=O)c1=O | – | – | – | – | Active | Active | Active | – | Active | Active | Active | Active | – | – | – | Active | Activity (Escherichia coli): Active; Activity [1]: Active; Activity (Pseudomonas aeruginosa): Active; Activity [2]: Active
Cc1c(-n2c(Cc3ccc(Cl)cc3)nn(Cc3nnc(S)n3-c3ccc(F)cc3)c2=O)c(=O)n(-c2ccccc2)n1C | 35 | 30 | 30 | 28 | – | – | – | 30 | Active | Active | Active | Active | 30 | 28 | 30 | – | –
Cc1c(-n2c(Cc3ccc(Cl)cc3)nn(Cc3nnc(S)n3Cc3ccccc3)c2=O)c(=O)n(-c2ccccc2)n1C | 35 | 30 | 30 | 30 | – | – | – | 33 | Active | Active | Active | Active | 30 | 28 | 30 | – | –
Cc1c(-n2c(Cc3ccc(Cl)cc3)nn(Cc3nnc(Nc4ccc(F)cc4)s3)c2=O)c(=O)n(-c2ccccc2)n1C | 20 | 25 | 25 | 20 | Active | Active | Active | 25 | Active | Active | Active | Active | – | – | – | – | –
Cc1c(-n2c(Cc3ccc(Cl)cc3)nn(CC(=O)N/N=c3/scc(-c4ccc(Cl)cc4)n3-c3ccccc3)c2=O)c(=O)n(-c2ccccc2)n1C | 15 | – | 12 | – | Active | Active | Active | 10 | Active | Active | Active | Active | – | – | – | Active | Activity (Pseudomonas aeruginosa): Active
Cc1c(-n2c(Cc3ccc(Cl)cc3)nn(CC(=O)NNC(=S)NCc3ccccc3)c2=O)c(=O)n(-c2ccccc2)n1C | 15 | 10 | 10 | 10 | – | – | – | 15 | Active | Active | Active | Active | 10 | 8 | 10 | – | –
Cc1c(-n2c(Cc3ccc(Cl)cc3)nn(CC(=O)N/N=c3/scc(-c4ccc([N+](=O)[O-])cc4)n3-c3ccccc3)c2=O)c(=O)n(-c2ccccc2)n1C | 15 | – | 30 | 20 | – | – | – | 25 | Active | Active | Active | Active | 30 | 18 | 20 | Active | –
Cc1c(-n2c(Cc3ccc(Cl)cc3)nn(Cc3nnc(Nc4ccccc4)s3)c2=O)c(=O)n(-c2ccccc2)n1C | 25 | 25 | 25 | 35 | Active | Active | Active | 25 | Active | Active | Active | Active | – | – | – | – | –
Cc1c(-n2c(Cc3ccc(Cl)cc3)n[nH]c2=O)c(=O)n(-c2ccccc2)n1C | – | – | – | – | Active | Active | Active | – | Active | Active | Active | Active | – | – | – | Active | Activity (Escherichia coli): Active; Activity [1]: Active; Activity (Pseudomonas aeruginosa): Active; Activity [2]: Active
Cc1c(-n2c(Cc3ccc(Cl)cc3)nn(CC(=O)NN)c2=O)c(=O)n(-c2ccccc2)n1C | – | – | – | – | Active | Active | Active | – | Active | Active | Active | Active | – | – | – | Active | Activity (Escherichia coli): Active; Activity [1]: Active; Activity (Pseudomonas aeruginosa): Active; Activity [2]: Active
Cc1c(-n2c(Cc3ccc(Cl)cc3)nn(Cc3nnc(S)o3)c2=O)c(=O)n(-c2ccccc2)n1C | 35 | 30 | 30 | 30 | – | – | – | 38 | Active | Active | Active | Active | 30 | 28 | 30 | – | –
OC(Cn1cncn1)(Cn1cncn1)c1ccc(F)cc1F [FLUCONAZOLE] | – | – | – | – | – | – | – | – | – | – | – | – | – | – | – | – | inhibition zone (IZ) (Candida albicans): 25 mm; inhibition zone (IZ) (Candida tropicalis): 25 mm; inhibition zone (IZ) (Saccharomyces cerevisiae): >25 mm
Cc1c(-n2c(Cc3ccc(Cl)cc3)nn(CC(=O)NNC(=S)Nc3ccc(F)cc3)c2=O)c(=O)n(-c2ccccc2)n1C | 15 | 8 | 10 | 10 | – | – | – | 15 | Active | Active | Active | Active | 10 | 8 | 10 | – | –
